High-throughput results deposited in PubChem BioAssay by Johns Hopkins Ion Channel Center.
The list is not random: actives were taken first. Their share in the collection is about 3.5%.
RGS4 pot = potentiators or activators of RGS4; HEK293 M3R/inducible RGS4, carbachol calcium flux Fluo4; hits give low values; B-score at 10 µM; hit rate 0.92% among 310,000;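 active means B-score of the integrated calcium signal more than 4 SD below the library mean, with starting fluorescence not abnormally high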;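 further: negative B-score means reduced calcium response which marks RGS4 activation or potentiation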
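Assay system: Inducible-RGS4 HEK293 cells carrying M3 receptor | Schedule: Compound preincubation 20 min at room temperature before agonist | Signal: Kinetic calcium fluorescence imaging with Fluo4-AM dye, 2 µM | Read-out basis: B score from integrated fluorescence ratio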
RGS4 block = inhibitors of human RGS4. B-score at 10 µM. HEK293 M3R/RGS4 inducible, Fluo-4 calcium flux; hits give high values; triggered by carbachol at its EC20. P49798. hit rate 0.45% among 310,000. AID 463165;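 active means B-score, a plate-corrected calcium signal, over three deviations above library mean, with baseline fluorescence within five deviations of library mean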;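 further: RGS4 expression induced by doxycycline in cells with stable M3 receptor; B-score is computed from the integrated fluorescence ratio over baseline after carbachol; higher B-score means a larger calcium signal and so more RGS4 inhibition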
Target sequence (P49798 whole entry, looked up): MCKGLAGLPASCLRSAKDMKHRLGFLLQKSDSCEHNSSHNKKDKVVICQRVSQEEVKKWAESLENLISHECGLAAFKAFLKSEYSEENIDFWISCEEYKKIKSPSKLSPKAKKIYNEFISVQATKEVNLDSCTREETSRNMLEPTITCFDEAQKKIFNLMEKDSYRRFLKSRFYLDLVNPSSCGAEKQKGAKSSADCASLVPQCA
MrgX1 antag = antagonists of human MrgX1 receptor; Q96LB2; MRGX1-HEK293 calcium flux, Fluo-4, BAM8-22 antagonism; hits give low values; B-score at 10 µM; hit rate 1.3% among 310,000;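 active means calcium-response B-score plate-corrected more than 3 library SD below zero, starting fluorescence within 5 deviations, no agonist response on first addition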;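 further: peak minus trough fluorescence over baseline after final BAM8-22 challenge near maximal dose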
Target sequence (Q96LB2 whole entry, looked up): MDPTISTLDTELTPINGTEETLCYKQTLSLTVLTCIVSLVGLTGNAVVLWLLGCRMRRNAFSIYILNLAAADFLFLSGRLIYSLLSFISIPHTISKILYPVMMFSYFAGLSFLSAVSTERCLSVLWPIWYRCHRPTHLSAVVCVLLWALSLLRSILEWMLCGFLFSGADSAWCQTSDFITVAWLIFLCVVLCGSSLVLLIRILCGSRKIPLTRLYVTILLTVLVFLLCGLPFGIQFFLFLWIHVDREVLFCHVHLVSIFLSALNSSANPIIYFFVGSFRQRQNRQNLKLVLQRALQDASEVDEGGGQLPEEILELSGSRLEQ
MrgX1 agonist = human MrgX1 receptor agonism, primary screen; B-score at 10 µM; MrgX1-HEK293 cells, Fluo-4 calcium fluorescence, agonist mode; hits give high values; Q96LB2; AID 588627; hit rate 0.44% among 310,000;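 active means calcium response B-score plate-corrected fluorescence ratio at least 3 library SD, with starting fluorescence B-score inside 5 SD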
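System: HEK293 cells stably expressing human MrgX1 receptor; Dosing: test compound in the initial addition of three; Schedule: overnight plating, then 30 min 37 °C plus 30 min room-temperature dye loading; Detection: kinetic calcium dye fluorescence, Fluo-4 NW; Controls: per-plate positive and negative controls for Z′ factor.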
MrgX1 allo act = human MrgX1 positive allosteric modulation, primary screen. Q96LB2. MrgX1-HEK293, Fluo-4 calcium flux, FDSS; hits give high values. B-score at 10 µM. hit rate 0.63% among 310,000. AID 588675;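 active means plate-corrected calcium response at least 3 library SD above typical, normal starting fluorescence, not activating the receptor alone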;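 further: compound read alongside a low EC10 to EC30 dose of BAM8-22 agonist; peak minus trough fluorescence over baseline measured at the second addition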
MrgX1 allo conf = confirmation of human MrgX1 receptor positive allosteric modulators. shares compounds with MrgX1 allo act. MrgX1-HEK293, Fluo-4 calcium fluorescence, FDSS. activation (ratio percentage), % at 10 µM. hit rate 13% among 1,200. AID 602413;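 active means ratio at least 3 SD above the weak peptide control, stable starting fluorescence, no direct agonism earlier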;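 further: compound followed by low BAM8-22 agonist challenge near EC20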
HEK293 Ca flux = MrgX1 antagonist counter-screen hit in parental HEK293 cells; shares compounds with MrgX1 antag; hit rate 2% among 4,000; Fluo-4 calcium fluorescence, FDSS; fluorescence ratio F(max-min)/F0 at 10 µM;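 active means duplicate-averaged calcium fluorescence ratio at least three times the standard deviation of buffer wells, a nonspecific response in parental cells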
HEK293 Ca counter = MrgX1 allosteric activator counter-screen hit in parental HEK293 cells | fluorescence ratio F(max-min)/F0 at 10 µM | AID 624114 | shares compounds with MrgX1 antag | hit rate 0.4% among 4,000 | parental HEK293 calcium flux, Fluo-4 fluorescence ratio; hits give high values;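 active means calcium fluorescence ratio, averaged over duplicates, at least 3 SD of the buffer-well ratio, meaning a nonspecific response in receptor-free cells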;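 further: untransfected parental HEK293 lacking MrgX1 used as counterscreen for MrgX1 allosteric activators; fluorescence change taken during the second addition on a kinetic imager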
HEK293 Ca cntr2 = MrgX1 activator counter-screen hit in parental HEK293 cells. shares compounds with MrgX1 antag. Fluo-4 calcium fluorescence (FDSS); hits give high values. fluorescence ratio F(max-min)/F0 at 10 µM. hit rate 8.7% among 4,000;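 active means calcium fluorescence ratio at least three times the spread of buffer wells, meaning a non-specific response in parental cells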
An asterisk follows results filed as active; i = inactive; . = no result shown.

SMILES	RGS4 pot	RGS4 block	MrgX1 antag	MrgX1 agonist	MrgX1 allo act	MrgX1 allo conf	HEK293 Ca flux	HEK293 Ca counter	HEK293 Ca cntr2
Cc1ccc(-c2cn(-c3ccccc3)c3[n+]2CCCS3)cc1	i	i	i	i	i	.	.	.	.
CC12CCC(=O)N1C(C(=O)Nc1nc3ccc(Cl)cc3s1)CS2 (stereo not drawn)	i	i	i	i	16.2*	i	i	i	i
Cc1cccc(NC(=O)CN(CCc2ccccc2)S(C)(=O)=O)c1	i	i	i	i	i	.	.	.	.
CC(C)N(C(C)C)S(=O)(=O)c1ccc(N2CCc3ccccc3C2)nc1	-7.1*	i	i	i	8.37*	i	i	i	i
CN(C)CCOC(c1ccccc1)c1ccccc1	i	i	i	i	i	.	.	.	.
COc1ccc(C(=O)CCN2CCN(c3ccccc3OC)CC2)cc1	i	i	i	i	i	.	.	.	.
CC(C)Oc1ccc(C(=O)N(CN2CCCC2=O)c2ccc(F)cc2)cc1	i	i	i	i	i	.	.	.	.
O=C(O)c1ccc(N/N=C/c2ccc(-c3ccccc3)cc2)cc1	i	i	.	.	.	.	.	.	.
Brc1ccc(CNc2nc3ccccc3n2CCN2CCCCC2)cc1	i	i	i	i	i	.	.	.	.
C=C(C)Cn1c(-c2ccc(OC)cc2)nc2ccccc21	i	i	i	i	6.98*	i	i	i	i
CSCC[C@H](NC(=O)N1CCn2c1nc1ccccc12)C(=O)N1CCCCC1	i	i	i	i	10.2*	i	i	i	i
COc1cccc(NC(=O)CSc2nc3c(sc4ccccc43)c(=O)n2CCN(C)C)c1	i	i	i	i	7.52*	i	i	i	i
O=C(C1CCCN(c2nnc(-n3cccc3)s2)C1)N1CCN(c2ccccc2)CC1 (stereo not drawn)	i	i	i	i	i	.	.	.	.
CCOC(=O)c1sc(=S)n(CC)c1NC(=O)C1CC1	i	i	i	i	i	.	.	.	.
Cc1nc(Oc2ccccc2)c2oc3ccccc3c2n1	i	i	i	i	34.1*	24.9%*	i	i	i
CCN(CC)c1ccc(NC(=O)CNCc2ccccc2Cl)c(C)c1	i	i	i	i	i	.	.	.	.
Cn1c(=O)[nH]c(=O)c2c1nc(N1CCNCC1)n2Cc1ccccc1Cl	i	i	i	i	10.4*	i	i	i	i
O=C(c1ccc(Br)cc1)N(c1ccccn1)C1CCCCC1	i	i	i	i	19*	i	i	i	i
c1ccc(Sc2ncnc3c2oc2ccccc23)cc1	i	i	i	i	12.2*	21.8%*	i	i	i
O=C(COc1ccccc1Br)NC1CCCC1	i	i	i	i	7.27*	i	i	i	i
CC1=CC2=C(OC1N(C)C)c1cccc3cccc(c13)C2=O (stereo not drawn)	i	i	i	i	i	.	.	.	.
O=C(Nc1ccc(Br)cc1)C1OCCc2ccccc21 (stereo not drawn)	i	i	i	i	10.7*	i	i	i	i
CC12CCC(C(=O)Nc3ccc(SC(F)F)cc3)(CC1=O)C2(C)C (stereo not drawn)	i	i	i	i	6.67*	i	i	i	i
Cc1cccc(NC(=O)C23CCC(C)(C2Br)C3(C)C)c1 (stereo not drawn)	i	i	i	i	19.8*	i	i	i	i
N#Cc1c(-c2ccccc2)cc(C2CC2)nc1N	i	i	i	i	i	.	.	.	.
SMILES	RGS4 pot	RGS4 block	MrgX1 antag	MrgX1 agonist	MrgX1 allo act	MrgX1 allo conf	HEK293 Ca flux	HEK293 Ca counter	HEK293 Ca cntr2
Cc1cc(Cl)cc(Br)c1OCCCCn1cncn1	i	i	i	i	6.86*	i	i	i	i
O=C(CSc1nc2ccccc2c(=O)n1-c1ccc(OC(F)F)cc1)NCc1cccs1	i	i	i	i	i	.	.	.	.
COc1ccc(CC(=O)Nc2cc(=O)n(C)c(=O)n2C)cc1OC	i	i	i	i	6.64*	i	i	i	i
CCCCOCCCN1CC(=O)N2C(C)c3[nH]c4ccccc4c3C[C@H]2C1=O (stereo partly drawn)	i	i	i	i	7.5*	i	i	i	i
CCN(CC)CCNC(=S)Nc1ccc2nc(N3CCCC3)cc(C)c2c1	i	i	i	i	i	.	.	.	.
O=C(O)C(c1ccccc1)N1C(=O)/C(=C/c2cccs2)SC1=S (stereo not drawn)	i	i	i	i	i	.	.	.	.
Cc1cccc([C@@H]2[C@@H]3C(=O)N(Cc4ccccc4)C(=O)[C@@H]3[C@]3(C)C(=O)N(c4cccc(Cl)c4)C(=O)N23)c1	i	i	i	i	i	.	.	.	.
CSC(=S)N/N=C(\C)c1ccccc1	i	i	i	i	i	.	.	.	.
Cc1cc(Cl)ccc1OCC(=O)N1C(C)CCCC1C (stereo not drawn)	i	i	i	i	12*	i	i	i	i
COc1ccc(-c2cc(C(=O)N3CCN(c4ncccn4)CC3)c3ccccc3n2)c(OC)c1	i	i	i	i	7.44*	i	i	i	71*
COc1cccc(-c2nn(C)c3sc(C(=O)N4CCOCC4)cc23)c1	i	i	i	i	i	.	.	.	.
CN1CCN(c2ccc(Cl)cc2NC(=O)C2COc3ccccc3O2)CC1 (stereo not drawn)	i	i	i	i	6.53*	i	i	i	i
CCCCc1cc(=O)oc2cc(OC(C)C(=O)NCc3ccccn3)c(Cl)cc12 (stereo not drawn)	i	i	i	i	13.5*	i	i	i	i
O=C(COc1ccc(Cl)cc1Cl)NCCC1=CCCCC1	i	i	i	i	16.4*	5.0%*	i	i	i
